Assay results as given in PubChem BioAssay.
Records with an inconclusive call do not appear.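 Rule for the calls, unless noted: active = viability increase at or above a cutoff of the median across tested compounds plus 3 SD (cut at about 8.5% in these data, passing the limit was not always enough); inconclusive = some gains above the cutoff, reason not given; inactive = the rest.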

Columns and labels:
[1] = OD615 S. cerevisiae growth inhibition, permissive medium, pilot counter-assay, permissive growth control for S. cerevisiae lifespan shortening project (AID 705;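 active = growth inhibition above 25% in both replicates, a cutoff set 3 SD above the mean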); details: OD615, 24 h, at 10 µM, active compounds read high
Method in brief: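 System: Engineered DeaD yeast | Buffer or medium: SC raffinose/galactose permissive medium | Doses: 10 µM single dose, 0.25% DMSO | Times: 24 h exposure, 30 °C | Measured by: OD615 turbidity read | Read-out: Yeast growth inhibition indicated by reduced 24 h OD615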

[2] = Restrictive medium S. cerevisiae growth inhibition, OD615, pilot screen of yeast lifespan reduction project, restrictive growth control (AID 706;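 active = growth inhibition above a set limit, 3 SD over mean compound inhibition, in both replicates, cut at about 43% in these data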;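 note: modified DeaD lifespan yeast strain shifted to restrictive glucose medium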); details: OD615, 48 h, at 10 µM, active compounds read high
Method in brief: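 Assay system: engineered S. cerevisiae DeaD strain; Buffer or medium: CSMM-D glucose medium; Dosing: 10 µM compound, 0.25% DMSO; Times: cell pre-growth 4 h, compound exposure 48 h, 30 °C; Detection: absorbance (optical density) measured at 615 nm.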

[3] = viability gain of MRP-1-high H69AR cells under doxorubicin, pilot screen, MRP-1 activator project, CellTiter-Glo, duplicate (AID 807); details: H69AR viability with doxorubicin, CellTiter-Glo luminescence; at 10 µM; active compounds read high;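 note: compound pretreatment 18-22 h then 72 h combined with doxorubicin; 0% = doxorubicin alone and 100% = vehicle without doxorubicin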
[4] = growth suppression of beta-catenin knockout HCT116, pilot screen, human colon tumor cells (AID 823;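 active = cell viability at or below a set limit in both duplicate runs, the limit being the all-compound median minus 4 SD, cut at about 23% in these data, passing the limit was not always enough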;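 note: 0% = wells killed by 20 µM Hyamine and 100% = untreated DMSO cell wells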); details: CellTiter-Glo, 60 h, at 10 µM, active compounds read low
[5] = growth suppression of PTEN-deleted HCT116, pilot screen, cell-based, HCT116 clonal line, CellTiter-Glo (AID 824;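 active = viability at or below 27.92% in each of two runs, the all-compound median minus 4 SD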;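 note: 0% = 20 µM Hyamine control and 100% = vehicle cell control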); details: 60 h, at 10 µM, active compounds read low
[6] = inhibitors of the yeast RAM network, pilot screen, dse1pr::URA3 reporter, 5-FOA selection (AID 869;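 active = inhibition over a set limit, the all-compound mean plus 3 SD, in both replicate runs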;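 note: 0% = DMSO wells with no growth and 100% = 10 µM 1-NA-PP1 with full growth; RAM network block rescues cells from 5-FOA so hits raise OD615 growth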); details: S. cerevisiae dse1pr::URA3 5-FOA growth, OD615, 2 d; at 10 µM; active compounds read high; strain carries analog-sensitive mutant Cbk1 kinase
[7] = RAM signaling pathway blockade in yeast – S. cerevisiae, Pdr1DBD-CYC8 efflux-inhibited sensitized strain, primary screen (AID 1298;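 active = RAM network inhibition above 8.4% in each of two replicates, 3 SD over the compound average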;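 note: 0% = DMSO untreated cells without growth and 100% = 10 µM 1-NA-PP1 full growth; higher means more yeast growth rescued from 5-FOA killing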); details: S. cerevisiae cbk1-as DSE1-URA3 strain, 5-FOA growth OD615, 2 d; at 50 µM; active compounds read high

Oc1c(C(c2cccs2)N2CCOCC2)sc2ncnn12 (stereo not drawn)
inactive: growth inhibition [1] 11.1% | growth inhibition [2] -3.88% | viability increase [3] 0.31% | viability [4] 105% | viability [5] 101% | inhibition [6] 0.895% | RAM network inhibition [7] 5.2%

CC1CCN(C(=O)C(Cc2ccccc2)n2cccc2)CC1 (stereo not drawn)
inactive: growth inhibition [1] -6.79% | growth inhibition [2] -8.94% | viability increase [3] -3.15% | viability [4] 87.9% | viability [5] 79% | inhibition [6] 2.27% | RAM network inhibition [7] 5.92%

CC(=O)Nc1nnc(SCC(=O)NCCOc2ccccc2)s1
inactive: growth inhibition [1] -0.45% | growth inhibition [2] -7.88% | viability increase [3] -0.85% | viability [4] 98.9% | viability [5] 96.7% | inhibition [6] 0.52% | RAM network inhibition [7] 4.66%

N#Cc1c(-c2ccco2)c2c([nH]c1=S)CCCC2
inactive: growth inhibition [1] 6.88% | growth inhibition [2] -0.73% | viability increase [3] -3.4% | viability [4] 105% | viability [5] 93.8% | inhibition [6] 1.57% | RAM network inhibition [7] 1.82%

CC(C)c1nnc(NC(=O)c2cccs2)s1
inactive: growth inhibition [1] -15% | growth inhibition [2] -8.46% | viability increase [3] 0.84% | viability [4] 95.5% | viability [5] 86.4% | inhibition [6] 1.23% | RAM network inhibition [7] 6.85%

O=c1c2c3c(sc2nc2n1CCCCC2)CCCCC3
inactive: growth inhibition [1] -11.5% | growth inhibition [2] -20.9% | viability increase [3] 0.17% | viability [4] 91.3% | viability [5] 91.7% | inhibition [6] 1.92% | RAM network inhibition [7] 6.27%

CC1CCCN(C(=O)C(Cc2ccccc2)n2cccc2)C1 (stereo not drawn)
inactive: growth inhibition [1] -11.8% | growth inhibition [2] -13% | viability increase [3] -3.01% | viability [4] 87.3% | viability [5] 88.4% | inhibition [6] 2% | RAM network inhibition [7] 0.97%

O=C(NCC(c1ccc(F)cc1)N1CCOCC1)c1ccc(Br)o1 (stereo not drawn)
inactive: growth inhibition [1] -9.34% | growth inhibition [2] -13.2% | viability increase [3] -1.97% | viability [4] 86.3% | viability [5] 81.8% | inhibition [6] 2.88% | RAM network inhibition [7] 1.24%

CCc1nnc(NC(=O)C(C)Sc2ccccc2)s1 (stereo not drawn)
inactive: growth inhibition [1] 6.98% | growth inhibition [2] 18.9% | viability increase [3] 1.53% | viability [4] 99.3% | viability [5] 98.1% | inhibition [6] 1.98% | RAM network inhibition [7] -0.83%

CCOC(=O)Cc1c(C)nc2c(-c3ccccc3)c[nH]n2c1=O
inactive: growth inhibition [1] -9.38% | growth inhibition [2] -14.3% | viability increase [3] -5.95% | viability [4] 76.8% | viability [5] 76.5% | inhibition [6] 1.96% | RAM network inhibition [7] 10.5%

COc1ccccc1NC(=O)CSc1ncn[nH]1
inactive: growth inhibition [1] -3.71% | growth inhibition [2] -11% | viability increase [3] 1.06% | viability [4] 98.2% | viability [5] 101% | inhibition [6] -0.045% | RAM network inhibition [7] 2.9%

Cc1ccccc1-c1nnc(-c2ccc(Cl)cc2)o1
inactive: growth inhibition [1] -18.7% | growth inhibition [2] -20.9% | viability increase [3] -6.28% | viability [4] 77.9% | viability [5] 64.8% | inhibition [6] 4.19% | RAM network inhibition [7] 6.89%

COc1ccc(NC(=O)c2c(-c3ccccc3)noc2C)c(OC)c1
inactive: growth inhibition [1] -16% | growth inhibition [2] -30.3% | viability increase [3] -1.79% | viability [4] 97.4% | viability [5] 92.6% | inhibition [6] 0.895% | RAM network inhibition [7] 3.75%

Cc1ccc(-c2nnc3n2N=C(c2ccccc2)CS3)cc1
inactive: growth inhibition [1] -5.77% | growth inhibition [2] 6.07% | viability increase [3] -0.74% | viability [4] 97.7% | viability [5] 96.9% | inhibition [6] 3.56% | RAM network inhibition [7] 2.25%

CCOC(=O)N1CCC(Nc2ccc3nnc(-c4ccccc4)n3n2)CC1
inactive: growth inhibition [1] 12.3% | growth inhibition [2] 29.3% | viability increase [3] -6.99% | viability [4] 69.4% | viability [5] 66% | inhibition [6] -0.975% | RAM network inhibition [7] 2.57%

CC(NC(=O)c1ccc(Cl)cc1)C(=O)N1CCCCC1 (stereo not drawn)
inactive: growth inhibition [1] 2.3% | growth inhibition [2] 0.39% | viability increase [3] 0.75% | viability [4] 98% | viability [5] 96.9% | inhibition [6] 2.58% | RAM network inhibition [7] 5.32%

CC1(C)CC(=O)C2(CC3=C(CC(C)(C)CC3=O)O2)C(=O)C1
inactive: growth inhibition [1] -4.3% | growth inhibition [2] 0.72% | viability increase [3] 0.2% | viability [4] 94.7% | viability [5] 97.1% | inhibition [6] 1.96% | RAM network inhibition [7] 1.77%

COc1ccccc1N1CCN(C(CNC(=O)C2CCCCC2)c2cccnc2)CC1 (stereo not drawn)
inactive: growth inhibition [1] -3.31% | growth inhibition [2] -3.02% | viability increase [3] 1.93% | viability [4] 90.1% | viability [5] 94.4% | inhibition [6] 0.775% | RAM network inhibition [7] 3.85%

O=C(CN1CCOc2ccccc21)NCc1ccco1
inactive: growth inhibition [1] -11.6% | growth inhibition [2] -14.4% | viability increase [3] -4.51% | viability [4] 88.1% | viability [5] 82.9% | inhibition [6] 0.09% | RAM network inhibition [7] 0.05%

CCOc1ccc(Cc2nnc(SCC(=O)c3ccc(OC)cc3)o2)cc1
inactive: growth inhibition [1] 1.71% | growth inhibition [2] 25.5% | viability increase [3] 0.28% | viability [4] 54.3% | viability [5] 70.3% | inhibition [6] 1.66% | RAM network inhibition [7] 11.3%

COc1ccc(S(=O)(=O)N2CCN(Cc3c[nH]c4ccccc34)CC2)cc1
inactive: growth inhibition [1] -13.2% | growth inhibition [2] -14.2% | viability increase [3] -4.53% | viability [4] 80.7% | viability [5] 89.6% | inhibition [6] 2.11% | RAM network inhibition [7] 4.82%

COc1ccc(N2CCN(S(=O)(=O)c3ccc(OC)cc3)CC2)cc1
inactive: growth inhibition [1] -4.01% | growth inhibition [2] 3.09% | viability increase [3] -5.5% | viability [4] 99.3% | viability [5] 106% | inhibition [6] 0.885% | RAM network inhibition [7] 3.84%

CC(=O)C1=C(C)NC(SCC(=O)c2ccc(C)cc2)=C(C#N)C1c1ccco1 (stereo not drawn)
inactive: growth inhibition [1] -5.27% | growth inhibition [2] 32.5% | viability increase [3] -6.5% | viability [4] 49.2% | viability [5] 52.7% | inhibition [6] 4.71% | RAM network inhibition [7] 2.93%

COC(=O)/C=C/S(=O)(=O)c1ccc(NC(C)=O)cc1
inactive: growth inhibition [1] -15.3% | growth inhibition [2] 0.685% | viability increase [3] -8.44% | viability [4] 88.3% | viability [5] 85.4% | inhibition [6] 0.565% | RAM network inhibition [7] 7.25%
